Active and inactive are the calls of the source. The calls are words filed in the database; no cut-off is given here.
How the values were obtained:
[1] = system: Woodchuck hepatitis virus; experiment: Antiviral activity against Woodchuck hepatitis virus infected in woodchuck assessed as reduction of viral DNA replicative intermediate level per ug of total cell DNA at 15 mg/kg, po qd for 48 weeks measured on 60th week (reference value: 979 pg); format: functional
Summary of the method: (§1)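 Chronic WHV-carrier woodchucks, 5 per group, 15 mg/kg/day oral once daily for 48 weeks in liquid diet. Needle liver biopsies were snap-frozen in liquid nitrogen and stored at −70°C. Hepatic WHV DNA replicative intermediates were quantified by Southern blot (pg/μg total cell DNA) and WHV RNA by Northern blot; group means ± SD were compared with pretreatment and placebo.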

[2] = system: Woodchuck hepatitis virus; experiment: Antiviral activity against Woodchuck hepatitis virus infected in woodchuck assessed as reduction of viral antigen positive hepatocytes at 15 mg/kg, po qd for 48 weeks measured on 60th week (reference value: 26 %); format: functional, Hepatocyte; parameters: scale not given: the % may be the effect or the level left
Summary of the method: (§2)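 Chronic WHV-carrier woodchucks, 5 per group, 15 mg/kg/day oral once daily for 48 weeks in liquid diet. Liver biopsies were taken at pretreatment, weeks 12, 36, 48 and week 60. Percentage of hepatocytes positive for WHcAg was given as group mean ± SD and compared with pretreatment and placebo.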

[3] = system: Woodchuck hepatitis virus; experiment: Antiviral activity against Woodchuck hepatitis virus infected in woodchuck assessed as reduction of viral antigen positive hepatocytes at 15 mg/kg, po qd for 48 weeks study (reference value: 35 +/- 27 %); format: functional, Hepatocyte; parameters: scale not given: the % may be the effect or the level left; summary of the method: as §2
Marmota monax [4] = experiment: Toxicity in Woodchuck hepatitis virus infected woodchuck assessed as increase of serum gamma-glutamyltransferase activity at 15 mg/kg, po qd for 48 weeks; format: organism-based; parameters: dose 15 mg/kg, route oral; settings: in vivo, 8064 h
Summary of the method: (§3)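 Woodchucks chronically infected with WHV, 5 per group, received oral drug once daily in liquid diet for 48 weeks; placebo got diet only. Serum chemistry (GGT, ALP, ALT, AST, SDH, among others) was run 2 weeks pretreatment, at week 0, every other week to week 12, then monthly to week 48. Sampling continued at 2, 4, 6, 8 and 12 weeks post-treatment.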

[5] = system: Woodchuck hepatitis virus; experiment: Antiviral activity against Woodchuck hepatitis virus infected in woodchuck assessed as frequency of hepatocytes expressing viral antigen at 15 mg/kg, po qd measured on 12th week on 48 weeks study; format: functional, Hepatocyte
Summary of the method: (§4)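 Chronic WHV-carrier woodchucks, 5 per group, given 15 mg/kg/day orally once daily for 48 weeks in liquid diet; placebo is diet alone. Liver biopsies at pretreatment, weeks 12, 36, 48 and 12 weeks after withdrawal. Cytoplasmic WHsAg staining scored 0–4: 1 ≤1%, 2 ≤2%, 3 ≤5%, 4 ≥10% of hepatocytes.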

Marmota monax [6] = experiment: Toxicity in Woodchuck hepatitis virus infected woodchuck assessed as effect on hematological parameters at 15 mg/kg, po qd for 48 weeks measured up to 60 weeks; format: organism-based; parameters: dose 15 mg/kg, route oral; settings: in vivo
Summary of the method: (§5)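 Chronic WHV-carrier woodchucks, 5 per group, were dosed orally once daily in liquid diet for 48 weeks, with a placebo diet-only group. Body weights were monitored. Complete blood counts were taken 2 weeks pretreatment, at weeks 12, 36 and 48 of treatment, and 12 weeks after withdrawal. Values were compared with placebo controls.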

[7] = system: Woodchuck hepatitis virus; experiment: Antiviral activity against Woodchuck hepatitis virus infected in woodchuck assessed as reduction of viral RNA level per ug of total cell DNA at 15 mg/kg, po qd for 48 weeks measured on 60th week (reference value: 27 pg); format: functional; summary of the method: as §1
[8] = system: Woodchuck hepatitis virus; experiment: Antiviral activity against Woodchuck hepatitis virus infected in woodchuck assessed as reduction of viral antigen positive hepatocytes at 15 mg/kg, po qd measured on 36th week on 48 weeks study (reference value: 41 +/- 25 %); format: functional, Hepatocyte; parameters: scale not given: the % may be the effect or the level left; summary of the method: as §2
Marmota monax [9] = experiment: Toxicity in Woodchuck hepatitis virus infected woodchuck assessed as increase of liver sorbitol dehydrogenase activity at 15 mg/kg, po qd measured on 4 to 24 weeks on 48 week study; format: organism-based; parameters: dose 15 mg/kg, route oral; settings: in vivo; summary of the method: as §3
Marmota monax [10] = experiment: Toxicity in Woodchuck hepatitis virus infected woodchuck assessed as increase of liver alkaline phosphatase activity at 15 mg/kg, po qd for 48 weeks; format: organism-based; parameters: dose 15 mg/kg, route oral; settings: in vivo, 8064 h; summary of the method: as §3
[11] = system: Woodchuck hepatitis virus; experiment: Antiviral activity against Woodchuck hepatitis virus infected in woodchuck assessed as frequency of hepatocytes expressing viral antigen at 15 mg/kg, po qd measured on 36th week on 48 weeks study; format: functional, Hepatocyte; summary of the method: as §4
[12] = system: Woodchuck hepatitis virus; experiment: Antiviral activity against Woodchuck hepatitis virus infected in woodchuck assessed as reduction of viral RNA level per ug of total cell DNA at 15 mg/kg, po qd measured on 36th week on 48 weeks study (reference value: 33 +/- 21 pg); format: functional; summary of the method: as §1
[13] = system: Woodchuck hepatitis virus; experiment: Antiviral activity against Woodchuck hepatitis virus infected in woodchuck assessed as reduction of viral DNA replicative intermediate level per ug of total cell DNA at 15 mg/kg, po qd for 48 weeks (reference value: 995 +/- 736 pg); format: functional; summary of the method: as §1
Marmota monax [14] = experiment: Toxicity in Woodchuck hepatitis virus infected woodchuck assessed as increase of liver sorbitol dehydrogenase activity at 15 mg/kg, po qd measured on 28 to 48 weeks on 48 week study; format: organism-based; parameters: dose 15 mg/kg, route oral; settings: in vivo; summary of the method: as §3
Marmota monax [15] = experiment: Toxicity in Woodchuck hepatitis virus infected woodchuck assessed as increase of liver aspartate aminotransferase activity at 15 mg/kg, po qd for 48 weeks; format: organism-based; parameters: dose 15 mg/kg, route oral; settings: in vivo, 8064 h; summary of the method: as §3
[16] = system: Woodchuck hepatitis virus; experiment: Antiviral activity against Woodchuck hepatitis virus infected in woodchuck assessed as reduction of viral antigen level in serum at 15 mg/kg, po qd measured on 12th week on 48 weeks study (reference value: 4.3 +/- 1.5 log10 ng/ml); format: functional
[17] = system: Woodchuck hepatitis virus; experiment: Antiviral activity against Woodchuck hepatitis virus infected in woodchuck assessed as reduction of viral antigen level in serum at 15 mg/kg, po qd measured on 36th week on 48 weeks study (reference value: 3.8 +/- 1.3 log10 ng/ml); format: functional
Marmota monax [18] = experiment: Toxicity in Woodchuck hepatitis virus infected woodchuck assessed as increase of liver alanine aminotransferase activity at 15 mg/kg, po qd measured on 4 to 24 weeks on 48 week study; format: organism-based; parameters: dose 15 mg/kg, route oral; settings: in vivo; summary of the method: as §3
Marmota monax [19] = experiment: Toxicity in Woodchuck hepatitis virus infected woodchuck assessed as increase of liver alanine aminotransferase activity at 15 mg/kg, po qd for 48 weeks; format: organism-based; parameters: dose 15 mg/kg, route oral; settings: in vivo, 8064 h; summary of the method: as §3
[20] = system: Woodchuck hepatitis virus; experiment: Antiviral activity against Woodchuck hepatitis virus infected in woodchuck assessed as frequency of hepatocytes expressing viral antigen at 15 mg/kg, po qd for 48 weeks measured on 60th week; format: functional, Hepatocyte; summary of the method: as §4
[21] = system: Woodchuck hepatitis virus; experiment: Antiviral activity against Woodchuck hepatitis virus infected in woodchuck assessed as reduction of viral DNA replicative intermediate level per ug of total cell DNA at 15 mg/kg, po qd measured on 36th week on 48 weeks study (reference value: 1132 +/- 738 pg); format: functional; summary of the method: as §1
[22] = system: Woodchuck hepatitis virus; experiment: Antiviral activity against Woodchuck hepatitis virus infected in woodchuck assessed as reduction of viral antigen positive hepatocytes at 15 mg/kg, po qd measured on 12th week on 48 weeks study (reference value: 55 +/- 32 %); format: functional, Hepatocyte; parameters: scale not given: the % may be the effect or the level left; summary of the method: as §2
[23] = system: Woodchuck hepatitis virus; experiment: Antiviral activity against Woodchuck hepatitis virus infected in woodchuck assessed as reduction of viral RNA level per ug of total cell DNA at 15 mg/kg, po qd for 48 weeks (reference value: 34 +/- 20 pg); format: functional; summary of the method: as §1
[24] = system: Woodchuck hepatitis virus; experiment: Antiviral activity against Woodchuck hepatitis virus infected in woodchuck assessed as absent of lesion in portal hepatitis at 15 mg/kg, po qd for 48 weeks; format: functional, organism-based; parameters: dose 15 mg/kg
Summary of the method: (§6)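 Adult chronic WHV-carrier woodchucks (neonatally inoculated), 5 per group, given drug once daily by dose syringe in semisynthetic liquid diet, for 48 weeks; placebo got diet alone. Ultrasound-guided needle liver biopsies under ketamine/xylazine anesthesia at pretreatment, weeks 12, 36, 48 and 12 weeks post-withdrawal. Biopsies were formalin-fixed, paraffin-embedded and H&E stained. Portal and lobular hepatitis were graded 0 (absent) to 4 (most severe).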

[25] = system: Woodchuck hepatitis virus; experiment: Antiviral activity against Woodchuck hepatitis virus infected in woodchuck assessed as reduction of viral antigen level in serum at 15 mg/kg, po qd for 48 weeks (reference value: 3.8 +/- 1.3 log10 ng/ml); format: functional
[26] = system: Woodchuck hepatitis virus; experiment: Antiviral activity against Woodchuck hepatitis virus infected in woodchuck assessed as reduction of viral DNA replicative intermediate level per ug of total cell DNA at 15 mg/kg, po qd measured on 12th week on 48 weeks study (reference value: 1495 +/- 890 pg); format: functional; summary of the method: as §1
[27] = system: Woodchuck hepatitis virus; experiment: Antiviral activity against Woodchuck hepatitis virus infected in woodchuck assessed as reduction of viral RNA level per ug of total cell DNA at 15 mg/kg, po qd measured on 12th week on 48 weeks study (reference value: 46 +/- 25 pg); format: functional; summary of the method: as §1
Marmota monax [28] = experiment: Toxicity in Woodchuck hepatitis virus infected woodchuck assessed as change in body weight at 15 mg/kg, po qd for 48 weeks measured up to 60 weeks; format: organism-based; parameters: dose 15 mg/kg, route oral; settings: in vivo; summary of the method: as §5
[29] = system: Woodchuck hepatitis virus; experiment: Antiviral activity against Woodchuck hepatitis virus infected in woodchuck assessed as reduction of viral antigen level in serum at 15 mg/kg, po qd for 48 weeks measured on 60th week (reference value: 3.3 +/- 1.6 log10 ng/ml); format: functional
[30] = system: Woodchuck hepatitis virus; experiment: Antiviral activity against Woodchuck hepatitis virus infected in woodchuck assessed as frequency of hepatocytes expressing viral antigen at 15 mg/kg, po qd for 48 weeks; format: functional, Hepatocyte; summary of the method: as §4
[31] = system: Woodchuck hepatitis virus; experiment: Antiviral activity against Woodchuck hepatitis virus infected in woodchuck assessed as absent of lesion in portal hepatitis at 15 mg/kg, po qd measured on 12th week on 48 weeks study; format: functional, organism-based; parameters: dose 15 mg/kg; summary of the method: as §6
[32] = system: Woodchuck hepatitis virus; experiment: Antiviral activity against Woodchuck hepatitis virus infected in woodchuck assessed as absent of lesion in lobular hepatitis at 15 mg/kg, po qd measured on 12th week on 48 weeks study; format: functional, organism-based; parameters: dose 15 mg/kg; summary of the method: as §6

Row | Structure (SMILES) | Activity [1] [pg] | Activity [2] [%] | Activity [3] [%] | Activity (Marmota monax [4]) | Activity [5] [%] | Activity (Marmota monax [6]) | Activity [7] [pg] | Activity [8] [%] | Activity (Marmota monax [9]) | Activity (Marmota monax [10]) | Activity [11] [%] | Activity [12] [pg] | Activity [13] [pg] | Activity (Marmota monax [14]) | Activity (Marmota monax [15]) | Activity [16] [log10ng/ml] | Activity [17] [log10ng/ml] | Activity (Marmota monax [18]) | Activity (Marmota monax [19]) | Activity [20] [%] | further results
1 | Nc1nc(=O)n([C@@H]2CS[C@H](CO)O2)cc1F [EMTRICITABINE] | 1239 | 64 | 40 | Toxic | 2 | Non-toxic | 48 | 63 | Toxic | Toxic | 10 | 43 | 428 | Toxic | Toxic | 4.5 | 4.5 | Toxic | Toxic | 10 | Activity [21]: 644 pg; Activity [22]: 47%; Activity [23]: 35 pg; Activity [24]: Active; Activity [25]: 4.4 log10ng/ml; Activity [26]: 845 pg; Activity [27]: 42 pg; Activity (Marmota monax [28]): Non-toxic; Activity [29]: 4.7 log10ng/ml; Activity [30]: 10%; Activity [31]: Active
2 | Nc1ccn([C@@H]2CS[C@H](CO)O2)c(=O)n1 [LAMIVUDINE] | 1063 | 48 | 36 | Toxic | 1 | Non-toxic | 46 | 59 | Toxic | Toxic | 5 | 47 | 413 | Toxic | Toxic | 4.7 | 5.2 | Toxic | Toxic | 5 | Activity [32]: Active; Activity [21]: 1133 pg; Activity [22]: 39%; Activity [23]: 33 pg; Activity [25]: 4.4 log10ng/ml; Activity [26]: 982 pg; Activity [27]: 39 pg; Activity (Marmota monax [28]): Non-toxic; Activity [29]: 4.6 log10ng/ml; Activity [30]: 5%; Activity [31]: Active
